We go through one compound from paper PMC5088049 (Pharmacogenetics and genomics, 2016).

What all share (type): in vitro ADME
Series [1] addresses T1, AKR1C3 (Homo sapiens, UniProt P42330). Description: Metabolite identification, overnight incubation with recombinant AKR1C3. The note with it: 200 µM EXE, 18-h incubation, 1.5 µg recombinant AKR1C3. Put shortly: (§1)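 Wildtype enzyme was His-tagged, expressed in E. coli BL21 (IPTG induction), Ni-NTA purified and dialysed against PBS. It was stopped with ice-cold acetonitrile and centrifuged. UPLC/ESI+ full scan (m/z 100–450) was followed by targeted MS/MS transitions. Retention times were matched to synthetic 17α/17β-dihydro standards.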

Series [2] addresses T1, AKR1C3. Description: Kinetics of EXE reduction to 17β-DHE, recombinant AKR1C3.
In a further series the target is T2, AKR1C4 Ser145Cys (Homo sapiens, UniProt P17516, S145C).
T2 sequence (P17516 1-323 S145C): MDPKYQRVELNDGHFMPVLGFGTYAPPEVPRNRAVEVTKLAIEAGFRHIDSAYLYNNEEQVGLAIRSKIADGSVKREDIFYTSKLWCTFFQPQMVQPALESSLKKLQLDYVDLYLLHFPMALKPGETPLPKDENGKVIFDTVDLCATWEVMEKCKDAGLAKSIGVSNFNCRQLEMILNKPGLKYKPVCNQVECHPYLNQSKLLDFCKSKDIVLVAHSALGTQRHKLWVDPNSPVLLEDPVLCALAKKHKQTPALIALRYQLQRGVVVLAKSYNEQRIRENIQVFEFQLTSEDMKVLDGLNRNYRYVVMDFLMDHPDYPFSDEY
Description: Kinetics of EXE reduction to 17β-DHE, recombinant AKR1C4 Ser145Cys.

The target of another series is T3, AKR1C4 Gly135Glu (Homo sapiens, UniProt P17516, G135E).
T3 sequence (P17516 1-323 G135E): T2 sequence (P17516 1-323 S145C) with G135E, C145S
Kind of series: Kinetics of EXE reduction to 17β-DHE, recombinant AKR1C4 Gly135Glu. The settings on record: for VMAX: normalized to enzyme purity.

The target of a further series is AKR1C3 Arg258Cys (Homo sapiens, UniProt P42330, R258C). Description: Kinetics of EXE reduction to 17β-DHE, recombinant AKR1C3 Arg258Cys.
In a further series the target is AKR1C3 His5Gln (Homo sapiens, UniProt P42330, H5Q). Description: Kinetics of EXE reduction to 17β-DHE, recombinant AKR1C3 His5Gln.
The next series deals with T4, CBR1 (Homo sapiens, UniProt P16152).
T4 sequence (P16152 1-277): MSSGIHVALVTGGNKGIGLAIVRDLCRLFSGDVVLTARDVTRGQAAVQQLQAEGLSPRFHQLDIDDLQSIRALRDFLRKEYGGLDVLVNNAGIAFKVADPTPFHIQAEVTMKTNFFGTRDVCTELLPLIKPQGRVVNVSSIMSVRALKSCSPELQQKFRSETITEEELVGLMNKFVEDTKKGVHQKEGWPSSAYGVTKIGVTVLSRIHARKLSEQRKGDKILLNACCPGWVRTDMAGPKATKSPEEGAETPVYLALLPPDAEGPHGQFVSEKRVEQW
Kind of series: Metabolite identification, overnight incubation with recombinant CBR1. The settings on record: 200 µM EXE, 18-h incubation, 1.5 µg recombinant CBR1. Put shortly: as §1

Changes are numbered by the printed parent chain.

What is called Km is the concentration of substrate that gives half-maximal velocity.

Chain of AKR1C3 Arg258Cys (P42330 whole entry R258C): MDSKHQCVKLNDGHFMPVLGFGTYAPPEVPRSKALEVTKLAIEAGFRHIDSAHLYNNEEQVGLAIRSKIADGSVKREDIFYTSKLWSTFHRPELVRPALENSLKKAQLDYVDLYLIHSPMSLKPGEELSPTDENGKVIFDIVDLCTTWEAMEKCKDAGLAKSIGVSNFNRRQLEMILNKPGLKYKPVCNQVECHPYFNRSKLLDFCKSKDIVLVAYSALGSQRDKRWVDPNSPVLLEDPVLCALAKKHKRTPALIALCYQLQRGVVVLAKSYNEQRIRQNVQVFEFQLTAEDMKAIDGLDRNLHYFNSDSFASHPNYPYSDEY
T1 sequence (P42330 whole entry): as the sequence (P42330 whole entry R258C) above, with C258R counted along it
Chain of AKR1C3 His5Gln (P42330 whole entry H5Q): as the sequence (P42330 whole entry R258C) above, with H5Q, C258R counted along it

As to `C=C1C[C@@H]2[C@H](CC[C@]3(C)C(=O)CC[C@@H]23)[C@@]2(C)C=CC(=O)C=C12` [exemestane, 6-methylenandrosa-1,4-diene-3-17-dione], the figures for the metabolites formed entry at AKR1C3 [1] and at CBR1 were “only 17β-DHE formation” and “both stereoisomers of DHE”, respectively. Also, the “VMAX of AKR1C3 relative to AKR1C4” value at AKR1C3 [2] (higher than AKR1C4) turned out to be 36 fold. The Km worked out at 12.3 ± 1.1 µM at AKR1C3 [2] (wildtype AKR1C3, 17β-DHE formation); 9.6 ± 2.4 µM on AKR1C4 Ser145Cys (AKR1C4 Ser145Cys (rs3829125), 17β-DHE formation); 311 ± 75.7 µM at AKR1C4 Gly135Glu (AKR1C4 Gly135Glu (rs11253043), 17β-DHE formation); 75.8 ± 19.9 µM on AKR1C3 Arg258Cys (AKR1C3 Arg258Cys (rs62621365), 17β-DHE formation); 17.9 ± 2.9 µM on AKR1C3 His5Gln (AKR1C3 His5Gln (rs12529), 17β-DHE formation). The CLINT on AKR1C3 [2] (wildtype AKR1C3, VMAX/KM) is 6.8 nL/min/mg; on AKR1C4 Ser145Cys (AKR1C4 Ser145Cys, VMAX/KM), 0.61 nL/min/mg; at AKR1C4 Gly135Glu (AKR1C4 Gly135Glu, VMAX/KM) it was 0.06 nL/min/mg; on AKR1C3 Arg258Cys (AKR1C3 Arg258Cys, VMAX/KM) it was 0.03 nL/min/mg; at AKR1C3 His5Gln (AKR1C3 His5Gln, VMAX/KM), 0.21 nL/min/mg. Besides, the VMAX on AKR1C3 [2] (wildtype AKR1C3, normalized to enzyme purity) was found to be 83.3 ± 15.4 picomoles·min^−1·mg^−1; on AKR1C4 Ser145Cys (AKR1C4 Ser145Cys, normalized to enzyme purity), 5.9 ± 1.1 picomoles·min^−1·mg^−1; on AKR1C4 Gly135Glu (AKR1C4 Gly135Glu), 19.1 ± 4.2 picomoles·min^−1·mg^−1; at AKR1C4 Gly135Glu (AKR1C4 Gly135Glu, listed as EXE) it was 19.1 ± 4.2 picomoles·min^−1·mg^−1; on AKR1C3 Arg258Cys (AKR1C3 Arg258Cys, normalized to enzyme purity), 2.3 ± 0.1 picomoles·min^−1·mg^−1; at AKR1C3 His5Gln (AKR1C3 His5Gln, normalized to enzyme purity) it was 3.8 ± 0.1 picomoles·min^−1·mg^−1. Also, the “VMAX of AKR1C4 Gly135Glu relative to wildtype” value on AKR1C4 Gly135Glu (faster than wildtype AKR1C4) worked out at 8 fold. Besides, on AKR1C3 Arg258Cys (lower affinity (KM) than wildtype AKR1C3), the “affinity for EXE of AKR1C3 Arg258Cys relative to wildtype” value is on record as “roughly 6 fold”.
